Tested on: not listed separately
Experiment: Chemical stability of the compound in phosphate buffer at pH 7.4 assessed as half life at 100 uM after 30 mins by RP-HPLC analysis
Assay type: physicochemical
Conditions: not given
How it was run: (§1)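 10 mM methanol stock diluted into 50 mM phosphate buffer pH 7.4 prewarmed to 37 °C, final 100 µM; maintained at 37.0 ± 0.5 °C, sampled every 30 min by RP-HPLC (C8, methanol/water 0.1% TFA) for parent loss and oxime formation; first-order kinetics for t1/2; triplicate.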

Row | half-life at 100 µM [h] | Structure (SMILES)
1 | 1.38 | O=C(Nc1ccc(C(F)(F)F)cc1)c1cnon1
2 | 1.68 | O=C(Nc1cccc(C(F)(F)F)c1)c1cnon1
3 | 1.52 | O=C(Nc1cc(C(F)(F)F)cc(C(F)(F)F)c1)c1cnon1
4 | 1.48 | O=C(Nc1ccc(F)cc1)c1cnon1
5 | 1.81 | O=C(Nc1cccc(F)c1)c1cnon1
6 | 1.7 | O=C(Nc1ccccc1F)c1cnon1
7 | 1.53 | O=C(Nc1cc(F)cc(F)c1)c1cnon1
8 | 1.15 | O=C(Nc1ccc([N+](=O)[O-])cc1)c1cnon1
9 | 2.06 | O=C(Nc1ccccc1)c1cnon1
10 | 1.89 | Cc1ccc(NC(=O)c2cnon2)cc1
11 | 1.77 | COc1ccc(NC(=O)c2cnon2)cc1
12 | 1.28 | O=C(Nc1ccc(-c2ccccc2)cc1)c1cnon1
13 | > 24 | Cc1oncc1C(=O)Nc1ccc(C(F)(F)F)cc1 [LEFLUNOMIDE]

Tested on: not listed separately
Experiment: Chemical stability of the compound in phosphate buffer at pH 7.4 assessed as unchanged compound level at 100 uM after 24 hrs by RP-HPLC analysis
Assay type: physicochemical
Conditions: read-out: Stability
How it was run: as §1

Row | remaining at 24 h, 100 µM [%] | Structure (SMILES)
14 | 80 | Cc1oncc1C(=O)Nc1ccc(C(F)(F)F)cc1 [LEFLUNOMIDE]

Tested on: not listed separately
Experiment: Chemical stability of the compound in acidic medium at pH 1 after 6 hrs by RP-HPLC analysis
Assay type: physicochemical
Conditions: buffer, pH 1, 6 h
How it was run: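 Compound added from 10 mM methanol stock into 0.1 M HCl (pH 1) at 37 °C, final 100 µM; held at 37.0 ± 0.5 °C and analysed by RP-HPLC every 30 min for unchanged compound and oxime product; triplicate incubations; C8 column, methanol/water with 0.1% TFA.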

Row | Stability | Structure (SMILES)
15 | Stable | O=C(Nc1ccc(C(F)(F)F)cc1)c1cnon1
16 | Stable | Cc1oncc1C(=O)Nc1ccc(C(F)(F)F)cc1 [LEFLUNOMIDE]

Tested on: not listed separately
Experiment: Chemical stability of the compound in basic medium assessed as half life at pH 10 after 6 hrs by RP-HPLC analysis
Assay type: physicochemical
Conditions: not given
How it was run: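 Run in 0.1 M phosphate buffer, pH 10, at 37.0 ± 0.5 °C, compound 100 µM final (from 10 mM methanol stock); RP-HPLC every 30 min quantifying parent and oxime; ring opening treated as first-order for half-life; triplicate incubations.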

Row | half-life [h] | Structure (SMILES)
17 | < 0.0167 | O=C(Nc1ccc(C(F)(F)F)cc1)c1cnon1
18 | 1.17 | Cc1oncc1C(=O)Nc1ccc(C(F)(F)F)cc1 [LEFLUNOMIDE]

Tested on: not listed separately
Experiment: Dissociation constant, pKa of the compound by potentiometric titration
Assay type: physicochemical
Conditions: not given
How it was run: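 Potentiometric titration under N2 at 25.0 ± 0.1 °C; about 1 mM compound in at least five water–methanol mixtures (24-58 wt% MeOH), ionic strength 0.15 M KCl, acidified to pH 1.8 with 0.5 N HCl, titrated with 0.5 N KOH to pH 10.5; aqueous pKa by Yasuda-Shedlovsky extrapolation to zero cosolvent.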

Row | pKa | Structure (SMILES)
19 | 4.87 | N#C/C(=N\O)C(=O)Nc1ccc(C(F)(F)F)cc1
20 | 4.88 | N#C/C(=N\O)C(=O)Nc1cccc(C(F)(F)F)c1
21 | 4.73 | N#C/C(=N\O)C(=O)Nc1cc(C(F)(F)F)cc(C(F)(F)F)c1
22 | 5.01 | N#C/C(=N\O)C(=O)Nc1ccc(F)cc1
23 | 4.92 | N#C/C(=N\O)C(=O)Nc1cccc(F)c1
24 | 4.87 | N#C/C(=N\O)C(=O)Nc1ccccc1F
25 | 4.81 | N#C/C(=N\O)C(=O)Nc1cc(F)cc(F)c1
26 | 4.61 | N#C/C(=N\O)C(=O)Nc1ccc([N+](=O)[O-])cc1
27 | 5.12 | N#C/C(=N\O)C(=O)Nc1ccccc1
28 | 5.07 | Cc1ccc(NC(=O)/C(C#N)=N/O)cc1
29 | 5.08 | COc1ccc(NC(=O)/C(C#N)=N/O)cc1
30 | 5.03 | N#C/C(=N\O)C(=O)Nc1ccc(-c2ccccc2)cc1

Target: Dihydroorotate dehydrogenase (quinone), mitochondrial (Rattus norvegicus, UniProt Q63707)
Experiment: Inhibition of DHODH in Wistar rat liver homogenates by DCIP reduction assay
Assay type: tissue-based
Conditions: not given

Chain of Dihydroorotate dehydrogenase (quinone), mitochondrial (Q63707 whole entry): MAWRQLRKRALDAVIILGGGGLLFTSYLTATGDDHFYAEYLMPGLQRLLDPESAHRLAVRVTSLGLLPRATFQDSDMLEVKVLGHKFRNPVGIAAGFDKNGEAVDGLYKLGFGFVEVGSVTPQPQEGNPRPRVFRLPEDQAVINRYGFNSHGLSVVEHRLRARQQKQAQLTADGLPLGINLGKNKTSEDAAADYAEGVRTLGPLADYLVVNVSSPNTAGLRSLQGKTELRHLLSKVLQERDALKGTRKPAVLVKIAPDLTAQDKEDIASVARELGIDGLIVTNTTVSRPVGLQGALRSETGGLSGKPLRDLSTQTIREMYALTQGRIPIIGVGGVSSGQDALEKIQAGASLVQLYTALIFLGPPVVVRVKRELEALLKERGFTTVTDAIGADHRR

Row | IC50 [µM] | Structure (SMILES)
31 | 60 | N#C/C(=N\O)C(=O)Nc1ccc(C(F)(F)F)cc1
32 | 17 | N#CC(C(=O)Nc1ccc(C(F)(F)F)cc1)=[N+]([O-])[O-]
33 | 74 | N#CC(C(=O)Nc1ccc([N+](=O)[O-])cc1)=[N+]([O-])[O-]
34 | 26 | N#CC(C(=O)Nc1ccc(-c2ccccc2)cc1)=[N+]([O-])[O-]
35 | 1.6 | Cc1oncc1C(=O)Nc1ccc(C(F)(F)F)cc1 [LEFLUNOMIDE]
